Converted amounts (≈) assume the structure as drawn. The source made the active and inactive calls. The rule behind the calls is not given here.
What was measured:
[1] = test system: Pseudomonas aeruginosa; assay: Antimicrobial activity against Pseudomonas aeruginosa after 18 to 24 hrs in aerobic condition by two-fold serial dilutions method; format: functional
Summary of the method: (§1)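 Colonies grown overnight (~16 h) in Mueller-Hinton broth at 37 °C, 200 rpm, diluted 1/100 and grown to log phase (OD600 ~0.6), then diluted to ~10^5 bacteria/mL. Exposed to 0 to 500 µM in 1:2 series (0.2% DMSO final control), aerobic, 37 °C, 18–24 h. OD600 read; MIC = lowest concentration without visible growth; n = 3.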

[2] = test system: Bacillus subtilis; assay: Antimicrobial activity against Nisin-resistant Bacillus subtilis after 18 to 24 hrs in aerobic condition by two-fold serial dilutions method; format: functional
Summary of the method: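 Strains grown on LB at 37 °C aerobically, then in Mueller-Hinton broth overnight at 200 rpm and brought to log phase (OD600 ~0.6). About 10^5 bacteria/mL exposed to two-fold serial dilutions 0–500 µM, DMSO 0.2% final as control. Aerobic incubation at 37 °C for 18–24 h; OD600 read; MIC = lowest concentration inhibiting visible growth. n = 3.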

[3] = test system: Clostridium botulinum; assay: Antimicrobial activity against Clostridium botulinum after 18 to 24 hrs in anaerobic condition by two-fold serial dilutions method; format: functional
[4] = test system: Enterococcus faecalis; assay: Antimicrobial activity against Enterococcus faecalis after 18 to 24 hrs in anaerobic condition by two-fold serial dilutions method; format: functional
Summary of the method: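 BHI preculture at 37 °C brought to log phase (OD600 ~0.6), then ~10^5 bacteria/mL exposed to 0 to 500 µM (1:2 dilutions, 0.2% DMSO final control). Anaerobic conditions from a gas-pack system, 37 °C, 18–24 h. OD600 read; MIC = lowest concentration with no visible growth; n = 3.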

[5] = test system: Acinetobacter baumannii; assay: Antimicrobial activity against Acinetobacter baumannii after 18 to 24 hrs in aerobic condition by two-fold serial dilutions method; format: functional; summary of the method: as §1
[6] = test system: Bacteroides thetaiotaomicron; assay: Antimicrobial activity against Bacteroides thetaiotaomicron after 18 to 24 hrs in anaerobic condition by two-fold serial dilutions method; format: functional
Summary of the method: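 Precultures in BHI broth at 37 °C in an anaerobic cabinet, grown to log phase (OD600 ~0.6), then seeded at ~10^5 bacteria/mL. Two-fold dilutions from 0 to 500 µM, 0.2% DMSO final as control. Plates incubated anaerobically at 37 °C for 18–24 h, OD600 read; MIC = lowest concentration giving no visible growth; independent triplicate.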

[7] = test system: Escherichia coli; assay: Antimicrobial activity against Escherichia coli after 18 to 24 hrs in aerobic condition by two-fold serial dilutions method; format: functional; summary of the method: as §1
[8] = test system: Salmonella enterica; assay: Antimicrobial activity against Salmonella enterica after 18 to 24 hrs in aerobic condition by two-fold serial dilutions method; format: functional; summary of the method: as §1
[9] = test system: Mycolicibacterium smegmatis; assay: Antimicrobial activity against Mycobacterium smegmatis after 18 to 24 hrs in anaerobic condition by two-fold serial dilutions method; format: functional
[10] = test system: Aspergillus flavus; assay: Antifungal activity against Aspergillus flavus after 2 to 5 days by two-fold serial dilutions method; format: functional
Summary of the method: (§2)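 Broth two-fold serial dilution MIC, 0 to 500 µM (1:2 steps), from 200 mM DMSO stocks; 0.2% DMSO final as vehicle control. Inoculum about 10^5 cells/mL. Strains maintained on potato dextrose agar and in RPMI medium. Plates held at room temperature for 2 to 5 days, OD600 read; MIC = lowest concentration preventing visible growth; independent triplicate.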

[11] = test system: Fusarium graminearum; assay: Antifungal activity against Fusarium graminearum after 2 to 5 days by two-fold serial dilutions method; format: functional
Summary of the method: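 F. graminearum grown on potato dextrose agar and in RPMI medium. Broth microdilution by NCCLS, two-fold serial dilution 0–500 µM, DMSO 0.2% final as vehicle control. Plates kept at room temperature 2 to 5 days, OD600 read; MIC taken as lowest concentration with no visible growth. Independent triplicate.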

[12] = test system: Fusarium oxysporum; assay: Antifungal activity against Fusarium oxysporum after 2 to 5 days by two-fold serial dilutions method; format: functional; summary of the method: as §2
[13] = test system: Fusarium verticillioides; assay: Antifungal activity against Fusarium verticillioides after 2 to 5 days by two-fold serial dilutions method; format: functional; summary of the method: as §2
[14] = test system: Penicillium verrucosum; assay: Antifungal activity against Penicillium verrucosum after 2 to 5 days by two-fold serial dilutions method; format: functional; summary of the method: as §2
[15] = test system: BEAS-2B; assay: Cytotoxicity against human BEAS2B cells assessed as reduction in cell viability after 48 hrs by Resazurin dye-based assay; details: for IC50: Homo sapiens, BEAS-2B; for Activity: human, beas-2b
Summary of the method: (§3)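 Normal human lung epithelial (BEAS-2B) and lung fibroblast (IMR-90) cells were grown in DMEM with 10% FCS. Cells were seeded at ~10^4/well, grown to confluence (48–72 h), then exposed to increasing concentrations for 48 h at 37 °C, 5% CO2, with 0.2% DMSO as control. Resazurin was added for 4 h and fluorescence read at 530/590 nm. Viability was normalized to DMSO wells and IC50 calculated.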

[16] = test system: IMR-90; assay: Cytotoxicity against human IMR90 cells assessed as reduction in cell viability after 48 hrs by Resazurin dye-based assay; details: for IC50: Homo sapiens, IMR-90, 48 h; for Activity: human, imr-90, 48 h; summary of the method: as §3
[17] = test system: Arthrobacter gandavensis; assay: Bactericidal activity against Arthrobacter gandavensis in aerobic condition; format: functional, organism-based
Summary of the method: (§4)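 From the MIC plates, 10 µL from each well without growth was streaked onto agar suited to the organism and incubated under that organism's growth conditions. Colonies were then counted; MBC = lowest concentration allowing ≤1 colony, i.e. killing 99.9% of bacteria.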

[18] = test system: Blautia producta; assay: Bactericidal activity against Clostridium coccoides in anaerobic condition; format: functional, organism-based; summary of the method: as §4
[19] = test system: Clostridium perfringens; assay: Bactericidal activity against Clostridium perfringens in anaerobic condition; format: functional, organism-based
[20] = test system: Acinetobacter baumannii; assay: Bactericidal activity against Acinetobacter baumannii in aerobic condition; format: functional, organism-based; summary of the method: as §4
[21] = test system: Acinetobacter baumannii; assay: Bactericidal activity against Acinetobacter baumannii MRS in aerobic condition; format: functional, organism-based; summary of the method: as §4
[22] = test system: Bacteroides thetaiotaomicron; assay: Bactericidal activity against Bacteroides thetaiotaomicron in anaerobic condition; format: functional, organism-based; summary of the method: as §4
[23] = test system: Escherichia coli; assay: Bactericidal activity against Escherichia coli […] K88 in aerobic condition; format: functional, organism-based
[24] = test system: Helicobacter pylori; assay: Bactericidal activity against Helicobacter pylori in anaerobic condition; format: functional, organism-based; summary of the method: as §4
[25] = test system: Salmonella enterica; assay: Bactericidal activity against Salmonella enterica in aerobic condition; format: functional, organism-based
Summary of the method: (§5)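 MH broth; log-phase bacteria (OD600 ~0.6) diluted to ~10^5 bacteria/mL and exposed to two-fold serial dilutions (0–500 µM; 0.2% DMSO final as vehicle control) at 37 °C, aerobic, 18–24 h. MIC is the lowest concentration preventing visible growth (OD600). MBC is found by streaking 10 µL from no-growth wells onto agar; the MBC is the concentration where ≤1 colony grew. n = 3.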

[26] = test system: Vibrio alginolyticus; assay: Bactericidal activity against Vibrio alginolyticus in aerobic condition; format: functional, organism-based; summary of the method: as §5
[27] = test system: Fusarium graminearum; assay: Fungicidal activity against Fusarium graminearum; format: functional, organism-based
[28] = test system: Fusarium verticillioides; assay: Fungicidal activity against Fusarium verticillioides; format: functional, organism-based
Summary of the method: (§6)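 Filamentous fungi grown on potato dextrose agar and tested in RPMI medium with two-fold serial dilutions (0–500 µM, 0.2% DMSO final). Plates held at room temperature for 2 to 5 days, then OD600 read; MIC taken as the lowest concentration with no visible growth. The fungicidal endpoint is ≤1 colony after streaking 10 µL of no-growth wells on agar. n = 3.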

[29] = test system: Stachybotrys chartarum; assay: Fungicidal activity against Stachybotrys chartarum; format: functional, organism-based; summary of the method: as §6

Structure (SMILES): O=C1/C(=C/c2ccccc2)Oc2cc(O)cc(O)c21
- MIC [1]: > 500 µM
- MIC [2]: 31.2 µM (≈ 7.95 µg/mL)
- MIC [3]: 500 µM (≈ 127 µg/mL)
- MIC [4]: 15.6 µM (≈ 3.97 µg/mL)
- MIC [5]: > 500 µM
- MIC [6]: > 500 µM
- MIC [7]: > 500 µM
- MIC [8]: > 500 µM
- MIC [9]: > 500 µM
- MIC [10]: > 500 µM
- MIC [11]: 31.2 µM (≈ 7.95 µg/mL)
- MIC [12]: > 500 µM
- MIC [13]: > 500 µM
- MIC [14]: > 500 µM
- IC50 [15]: 280 µM
- Activity [15]: Dose-dependent effect
- IC50 [16]: 250 µM
- Activity [16]: Dose-dependent effect
- Activity [17]: Active
- Activity [18]: Active
- Activity [19]: Active
- Activity [20]: Active
- Activity [21]: Active
- Activity [22]: Active
- Activity [23]: Active
- Activity [24]: Active
- Activity [25]: Active
- Activity [26]: Active
- Activity [27]: Active
- Activity [28]: Active
- Activity [29]: Active

Structure (SMILES): COc1cc(/C=C2\Oc3cc(O)cc(O)c3C2=O)ccc1OCc1ccccc1
- MIC [1]: > 500 µM
- MIC [2]: 3.9 µM (≈ 1.52 µg/mL)
- MIC [3]: 62.5 µM (≈ 24.4 µg/mL)
- MIC [4]: 15.6 to 31.2 µM (≈ 6.09 to 12.2 µg/mL)
- MIC [5]: > 500 µM
- MIC [6]: > 500 µM
- MIC [7]: > 500 µM
- MIC [8]: > 500 µM
- MIC [9]: > 500 µM
- MIC [10]: > 500 µM
- MIC [11]: 500 µM (≈ 195 µg/mL)
- MIC [12]: > 500 µM
- MIC [13]: > 500 µM
- MIC [14]: > 500 µM
- IC50 [15]: 190 µM
- Activity [15]: Dose-dependent effect
- IC50 [16]: 340 µM
- Activity [16]: Dose-dependent effect
- Activity [17]: Active
- Activity [18]: Active
- Activity [19]: Active
- Activity [20]: Active
- Activity [21]: Active
- Activity [22]: Active
- Activity [23]: Active
- Activity [24]: Active
- Activity [25]: Active
- Activity [26]: Active
- Activity [27]: Active
- Activity [28]: Active
- Activity [29]: Active

Structure (SMILES): O=C1/C(=C/c2ccc(F)cc2)Oc2cc(O)cc(O)c21
- MIC [1]: > 500 µM
- MIC [2]: 31.2 µM (≈ 8.51 µg/mL)
- MIC [3]: 500 µM (≈ 136 µg/mL)
- MIC [4]: 125 to 250 µM (≈ 34 to 68.1 µg/mL)
- MIC [5]: > 500 µM
- MIC [6]: > 500 µM
- MIC [7]: > 500 µM
- MIC [8]: > 500 µM
- MIC [9]: > 500 µM
- MIC [10]: > 500 µM
- MIC [11]: > 500 µM
- MIC [12]: > 500 µM
- MIC [13]: > 500 µM
- MIC [14]: > 500 µM
- IC50 [15]: 590 µM
- Activity [15]: Dose-dependent effect
- IC50 [16]: 620 µM
- Activity [16]: Dose-dependent effect
- Activity [17]: Active
- Activity [18]: Active
- Activity [19]: Active
- Activity [20]: Active
- Activity [21]: Active
- Activity [22]: Active
- Activity [23]: Active
- Activity [24]: Active
- Activity [25]: Active
- Activity [26]: Active
- Activity [27]: Active
- Activity [28]: Active
- Activity [29]: Active

Source: ChEMBL document CHEMBL4400513, “Aurone derivatives as promising antibacterial agents against resistant Gram-positive pathogens” (Eur J Med Chem, 2019)
